Only some compounds are listed: those with a hit (about 2% of all), similar ones and a draw of the others.
EBI2 antag – EBI2 receptor antagonists, beta-arrestin recruitment, primary screen, cell-based, luminescence, 7a,25-OHC stimulation, uHTS. AID 651636, 2012. 7a,25-OHC stimulated. 360,000 tested, 0.81% active. G-protein coupled receptor 183 (Homo sapiens), P32249. inhibition, % at 5 µM; in the data active = inhibition above about 38%;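 note: enzyme fragment complementation signal reports receptor beta-arrestin coupling in cells; 0% = agonist plus DMSO wells and 100% = wells without agonist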
GAA850 FXN act – FXN promoter activators, primary screen, cell-based, luciferase luminescence, HEK293 lucGAA850; AID 540364, 2011; activation, % at 6 µM; HEK293 lucGAA850 FXN promoter luciferase reporter, 24 h; percent of 10 µM SAHA response; 360,000 tested, 0.56% active;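 active = activation above the average of all compounds screened plus 3 SD, cutoff fixed separately per campaign, cut at about 7.5% in these data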;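 note: 0% = DMSO wells and 100% = 10 µM SAHA wells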
APJ antagonist – antagonists of human apelin receptor APJ, primary screen, CHO-K1 cells, beta-arrestin complementation, luminescence | P35414 | inhibition, % at 20 µM | 330,000 tested, 0.32% active | AID 2521, 2010;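 active = inhibition above about 40% at 20 µM, limit read from the data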;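 note: cells challenged with 10 nM apelin-13 agonist together with compound; plate controls were apelin-13 plus DMSO wells for no effect and DMSO wells lacking apelin-13 for full effect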
Target sequence (P35414 whole entry, looked up): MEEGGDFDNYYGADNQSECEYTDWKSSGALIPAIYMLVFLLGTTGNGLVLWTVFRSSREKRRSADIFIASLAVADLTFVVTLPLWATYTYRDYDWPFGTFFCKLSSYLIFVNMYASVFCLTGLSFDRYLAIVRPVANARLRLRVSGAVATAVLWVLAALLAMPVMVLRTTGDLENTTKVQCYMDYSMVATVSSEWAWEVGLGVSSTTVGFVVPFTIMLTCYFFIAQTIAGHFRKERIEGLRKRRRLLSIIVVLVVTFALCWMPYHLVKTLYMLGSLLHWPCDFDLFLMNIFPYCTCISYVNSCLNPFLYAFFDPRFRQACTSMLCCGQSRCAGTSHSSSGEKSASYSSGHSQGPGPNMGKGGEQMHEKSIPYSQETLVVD
CXCR6 inh – CXCR6 receptor inhibitors, primary screen, cell-based, beta-arrestin, luminescence, CHO-K1 PathHunter, 1536-well. C-X-C chemokine receptor type 6 (Homo sapiens), O00574. AID 602244, 2012. 360,000 tested, 0.36% active. inhibition, % at 20 µM; in the data active = inhibition above about 34%, passing the limit was not always enough;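 note: antagonist mode with CXCL16 agonist at 10 nM final; 0% = 10 nM CXCL16 with DMSO and 100% = unstimulated wells without agonist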
APJ agonist – agonists of human apelin receptor APJ, primary screen, CHO-K1 cells, PathHunter beta-arrestin, luminescence; 0% DMSO wells, 100% apelin; activation, % at 20 µM; 330,000 tested, 0.11% active;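 active = activation more than six SD over the plate average, tested at 20 µM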;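 note: 0% = DMSO alone and 100% = apelin-13 at 10 nM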
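Incubation: overnight seeding, 90 min compound at 25 °C, 1 h detection; test system: PathHunter CHO-K1 APJ (AGTRL-1) beta-arrestin reporter cells; amount: 1000 cells/well; doses: one dose, 20 µM compound, 1% DMSO; measured by: beta-gal luminescence; measure: agonist-driven arrestin binding to APJ; benchmarks: negative DMSO alone, positive Apelin-13 at 10 nM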
CCR6 antag – CCR6 receptor antagonists, primary screen, cell-based, CHO-K1, luminescence, beta-arrestin, uHTS. C-C chemokine receptor type 6 (Homo sapiens), P51684. CHO-K1 CCR6 PathHunter beta-arrestin, CCL20-stimulated. inhibition, % at 20 µM. 340,000 tested, 0.49% active. AID 493098, 2011;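 active = compounds whose inhibition of the agonist-driven luminescence signal at 20 µM reaches about 50%, limit read from the data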;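 note: cells stimulated with CCL20 at 14 nM final; plate controls were DMSO with CCL20 for no effect and DMSO without agonist for full effect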
GAA30 FXN cntr – GAA30 FXN promoter activators, confirmation, counter-screen for GAA850 frataxin promoter activator project, cell-based, luminescence, HEK293, lucGAA30, triplicate; shares compounds with GAA850 FXN act; HEK293 lucGAA30 FXN promoter luciferase, 24 h; DMSO = 0%, 5 µM ipriflavone = 100%; activation, % at 6 µM; 1,900 tested, 66% active; AID 588350, 2011;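 active = mean activation above the mean of solvent-only control wells plus 3 SD, cut at about 22% in these data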;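 note: counterscreen of GAA850 promoter hits where activity marks nonselective or luminescence artifacts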
GAA850 confirm – FXN GAA850 promoter activators in reporter cells, confirmation, cell-based, luminescence, HEK293 lucGAA850, triplicate; HEK293 lucGAA850 FXN promoter luciferase reporter, 24 h; 100% = activation by SAHA; activation, % at 6 µM; shares compounds with GAA850 FXN act; 1,900 tested, 86% active;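 active = mean activation above a set limit taken from the primary screen, cut at about 8% in these data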;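 note: 0% = DMSO wells and 100% = 10 µM SAHA wells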
Active calls of the source: *; . = no result shown.

SMILES	EBI2 antag	GAA850 FXN act	APJ antagonist	CXCR6 inh	APJ agonist	CCR6 antag	GAA30 FXN cntr	GAA850 confirm
CC(C)(Cc1nc2ccccc2[nH]1)c1nc2ccccc2[nH]1	-5	0	.	0	.	.	.	.
c1ccc(Cn2nnnc2C(c2ccccc2)N2CCN(c3nc4ccccc4s3)CC2)cc1 (centres undefined)	25	0	5	3	-2	19	.	.
COc1cccc(N2CCN(C(=O)CSc3ccc(F)cc3)CC2)c1	23	1	-13	0	-1	-3	.	.
CCc1nc2c(OCCn3cccc3)cccn2c1N(C)C(=O)c1ccco1	1	0	.	2	.	.	.	.
FC(F)(F)Oc1ccc(NC(=S)Nc2ccc(OC(F)(F)F)cc2)cc1	11	-1	16	-1	3	7	.	.
CCc1nnc(N/N=C/c2ccccc2F)n1N	-1	2	-7	-5	-1	1	.	.
CCS(=O)(=O)N1Cc2ccccc2CC1C(=O)NCC12CC3CC(CC(C3)C1)C2 (centres undefined)	15	7.7*	-5	0	-3	8	13	8.3*
N#Cc1ccccc1OCC(=O)Nc1nc(-c2ccccn2)cs1	0	-3	.	8	.	.	.	.
CC(=O)c1ccccc1OCC(O)CN1CCN(CCN2C(=O)c3cccc4cccc(c34)C2=O)CC1 (centres undefined)	13	2	-3	-16	7	6	.	.
CC1(Cc2ccccc2OC(F)(F)F)C(=O)Nc2ccc(-c3ccsc3)cc21 (centres undefined)	15	9.6*	.	-3	.	.	-2	3
CCN(CC)S(=O)(=O)c1ccc(OC)nc1	-33	11*	2	-1	-5	0	20	6
COc1ccc(C2=Nn3c(nnc3-c3ccccc3)SC2)cc1OC	-8	9.5*	3	-3	-3	-1	22*	18*
CCCCCCCCCC(=O)N[C@@H]1c2cc(OC)c(OC)cc2C[C@H]1OCc1ccccc1	23	-1	.	-3	.	-3	.	.
COc1ccc(C2C=C(C34CC5CC(CC(C5)C3)C4)NC(=S)N2)cc1OC (centres undefined)	-5	7.7*	-24	10	-1	11	10	11*
O=C(CSc1nc(-c2ccc(F)cc2)cs1)N1CCOCC1	4	8.1*	17	-6	-1	-3	74*	27*
COc1cccc(Nc2nc(Nc3ccc(Cl)c(C(=O)O)c3)nc(C)c2[N+](=O)[O-])c1	3	2	14	10	-6	20	.	.
COc1ccc2nc(N3CCN(C(=O)C4COc5ccccc5O4)CC3)sc2c1 (centres undefined)	8	9.0*	8	-14	5	-9	104*	32*
CCOC(=O)c1c(CSC(=N)N)n(-c2ccc(C)cc2)c2cc(Br)c(OC(C)=O)cc12	-59	12*	21	-8	23	42	-10	38*
COc1ccccc1NC(=O)c1sc2ncn(CC(=O)Nc3ccccc3)c(=O)c2c1C	7	13*	-1	-1	-4	10	-4	0
Cc1nc2ccc([N+](=O)[O-])cc2nc1C	-12	0	-13	3	0	-9	.	.
N#Cc1c(-c2ccccc2)cc(C2CC2)nc1N	0	8.3*	2	-8	-1	26	13	9.5*
COc1ccc([C@@H]2[C@@H]3C(=O)N(C(C)(C)C)C(=O)[C@@H]3[C@]3(Cc4ccccc4)C(=O)N(c4ccccc4)C(=O)N23)cc1	5	1	10	-10	0	13	.	.
O=C(CC1C=CCC1)Nc1ccccc1 (centres undefined)	-3	3	.	2	.	5	.	.
O=C(NCCc1ccccc1)c1coc(=O)c(Br)c1	4	8.0*	7	-1	-3	18	-2	21*
O=C(O)c1ccc(-c2nc(-c3ccc(Cl)cc3Cl)cs2)cc1	6	8.2*	7	2	1	6	113*	44*
SMILES	EBI2 antag	GAA850 FXN act	APJ antagonist	CXCR6 inh	APJ agonist	CCR6 antag	GAA30 FXN cntr	GAA850 confirm
Cc1cccc(NC(=O)Nc2ccc(C#N)cc2)n1	11	20*	-6	2	-1	5	103*	105*
Nc1sc2c(c1C(=O)NCCc1ccccc1)CCCC2	4	.	.	.	.	.	.	.
C[C@@H]1CN([C@@H](C)CO)C(=O)CCCn2nncc2CO[C@H]1CN(C)C(=O)Nc1cccc(Oc2ccccn2)c1	-9	-2	.	-6	.	.	.	.
Cc1cc(SCC(=O)c2ccc(O)c(O)c2)n2nc(C)c(-c3ccccc3)c2n1	10	3	9	4	1	24	.	.
C=C1c2cccc(O)c2C(=O)C2C(=O)[C@]3(O)C(=O)C(C(N)=O)C(=O)[C@@H](N(C)C)[C@@H]3[C@@H](O)[C@H]12 (some centres undefined)	-6	18*	0	-3	4	-2	16	7
Cc1ccc(NC(=O)c2c(Cl)nc3ccccn23)cc1	-5	10*	7	9	-4	12	116*	37*
O=C(Nc1ccccc1-c1ccccc1)c1cnccn1	9	9.0*	10	5	-4	9	41*	22*
Cn1ccsc1=NC(=O)c1ccc(S(C)(=O)=O)c([N+](=O)[O-])c1	-38	10*	-111	-15	16	-1	73*	30*
O=C(CSC1=NCCN1)Nc1ccccc1[N+](=O)[O-]	2	1	10	5	-2	11	.	.
COC(=O)C1=C(CS(=O)(=O)c2cc(OC)ccc2OC)NC(=O)NC1c1ccc(O)c(OC)c1 (centres undefined)	8	0	3	-3	-1	3	.	.
O=C(NCCC1=CCCCC1)C1CCCN(S(=O)(=O)c2ccccc2)C1 (centres undefined)	-5	-2	14	2	-3	5	.	.
S=C(Nc1ccccn1)c1ccccn1	-5	15*	12	27	-1	41	104*	43*
Cc1ccccc1C(=O)NCCCNC(=O)c1ccccc1C	1	1	0	1	3	-1	.	.

Assay outcomes: PubChem, several laboratories
